What is called IC50 is the concentration that gives 50% inhibition. By Kb is commonly meant the affinity of an antagonist, worked out from how it opposes an agonist.

Consider 5 compounds from ChEMBL document CHEMBL3861962 (Eur J Med Chem, 2016).

Where a SMILES comes first, the peptide text is derived from it. [ ]: non-standard residue; d: D form. Bounds are passed on as bounds.

One series deals with T1, Endothelin-1 receptor (Homo sapiens, UniProt P25101).
T1 sequence (P25101 whole entry): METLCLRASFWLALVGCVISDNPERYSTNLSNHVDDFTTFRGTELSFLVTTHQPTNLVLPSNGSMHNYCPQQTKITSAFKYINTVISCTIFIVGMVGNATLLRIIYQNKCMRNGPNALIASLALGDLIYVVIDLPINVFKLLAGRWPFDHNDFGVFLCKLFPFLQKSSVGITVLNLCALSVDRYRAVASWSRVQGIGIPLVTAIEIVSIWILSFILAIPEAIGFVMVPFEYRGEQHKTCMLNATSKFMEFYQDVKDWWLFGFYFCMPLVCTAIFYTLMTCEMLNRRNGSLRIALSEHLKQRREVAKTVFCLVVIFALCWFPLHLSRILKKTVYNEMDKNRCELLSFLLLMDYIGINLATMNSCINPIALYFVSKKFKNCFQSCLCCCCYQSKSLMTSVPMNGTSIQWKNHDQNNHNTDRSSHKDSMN
The series is described as follows: Antagonist activity at ETA receptor in human SKNMC cells assessed as inhibition of endothelin-1-mediated Ca2+ mobilization by fura-2/AM dye-based spectrofluorimetric method.

Series [1] deals with T2, Endothelin receptor type B (Homo sapiens) (UniProt P24530).
T2 sequence (whole entry): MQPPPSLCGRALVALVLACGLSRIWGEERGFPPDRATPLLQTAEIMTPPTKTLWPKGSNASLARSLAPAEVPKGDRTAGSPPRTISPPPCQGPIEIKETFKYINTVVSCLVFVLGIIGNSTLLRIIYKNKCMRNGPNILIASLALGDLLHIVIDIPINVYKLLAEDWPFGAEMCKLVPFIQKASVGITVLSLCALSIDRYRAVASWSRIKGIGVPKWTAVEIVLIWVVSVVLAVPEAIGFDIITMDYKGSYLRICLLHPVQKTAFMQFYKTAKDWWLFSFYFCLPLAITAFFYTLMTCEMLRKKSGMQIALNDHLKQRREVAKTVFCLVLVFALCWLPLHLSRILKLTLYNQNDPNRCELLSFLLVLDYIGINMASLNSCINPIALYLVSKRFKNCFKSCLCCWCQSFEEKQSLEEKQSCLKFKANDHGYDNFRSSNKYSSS
The series is described as follows: (§1) Antagonist activity at ETB receptor in human BSMC assessed as inhibition of endothelin-1 or 3-mediated Ca2+ mobilization preincubated for 5 mins followed by endothelin-1 or 3 addition by fura-2/AM dye-based spectrofluorimetric method. Type of series: functional. (In general: Calcium flux is commonly read through the fluorescence of an indicator in the cells.)

In series [2] the target is T3, Endothelin receptor type B (Homo sapiens, UniProt P24530).
T3 sequence (P24530 whole entry): T2 sequence (whole entry)
The series is described as §1. Format: functional.

In series [3] the target is T4, Cytochrome P450 3A4 (Homo sapiens, UniProt P08684). Description: Drug level assessed as human recombinant CYP3A4-mediated compound formation treated with bosentan at 5 uM in presence of NADPH after 30 mins by LC-MS/MS analysis. Type of series: ADME. The following applies: recombinant enzyme, 0.5 h. The method, boiled down:
(§2)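 Substrate at 5 μM final in 100 mM potassium phosphate, pH 7.4, incubated with human liver microsomes or baculovirus-expressed recombinant CYP3A4, 2D6 or 2C9. Reaction started with 1 mM NADPH and run 0, 15 and 30 min at 37 °C. Stopped with ice-cold acetonitrile containing labetalol internal standard, then centrifuged. Supernatant analysed by LC-MS/MS on a C18 column at 40 °C. Blank was enzyme without substrate.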

Series [4] is described as follows: Drug level in human liver microsomes treated with bosentan at 5 uM in presence of NADPH after 30 mins by LC-MS/MS analysis. Conditions: 0.5 h. Format: ADME. In a few lines:
as §2
On the technique in general: Liver microsomes are a subcellular fraction often used to study metabolism.

The target in series [5] is T5, Cytochrome P450 2C9 (Homo sapiens, UniProt P11712). The series is described as follows: Drug level assessed as human recombinant CYP2C9-mediated compound formation treated with bosentan at 5 uM in presence of NADPH after 30 mins by LC-MS/MS analysis. The following applies: recombinant enzyme, 0.5 h. Type of series: ADME. The method, boiled down: as §2
T5 sequence (P11712 whole entry): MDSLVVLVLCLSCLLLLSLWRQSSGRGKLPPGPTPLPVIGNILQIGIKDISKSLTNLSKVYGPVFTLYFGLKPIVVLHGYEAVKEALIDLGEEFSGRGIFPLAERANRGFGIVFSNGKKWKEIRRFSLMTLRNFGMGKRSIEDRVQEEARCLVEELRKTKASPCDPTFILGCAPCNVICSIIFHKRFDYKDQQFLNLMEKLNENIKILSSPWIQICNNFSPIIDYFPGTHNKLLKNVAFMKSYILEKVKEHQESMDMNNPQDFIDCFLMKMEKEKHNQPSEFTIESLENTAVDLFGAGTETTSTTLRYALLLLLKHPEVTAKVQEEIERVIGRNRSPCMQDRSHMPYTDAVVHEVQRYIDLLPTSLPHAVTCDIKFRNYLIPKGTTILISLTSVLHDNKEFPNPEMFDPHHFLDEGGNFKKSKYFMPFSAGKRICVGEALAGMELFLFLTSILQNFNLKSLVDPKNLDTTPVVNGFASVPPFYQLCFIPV
Series [6] is described as follows: Retention time of the compound. Type of series: physicochemical.
Series [7] can be described thus: Metabolic stability in human liver microsomes assessed as parent compound remaining at 5 uM in presence of NADPH after 30 mins by LC-MS/MS analysis. Type of series: ADME. The following applies: read-out: Stability. In a few lines:
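Pooled human liver microsomes in 100 mM potassium phosphate, pH 7.4, with test compound at 5 μM final. Reaction started with 1 mM NADPH (final) and run at 37 °C in a shaking water bath for 0, 15 and 30 min. Stopped with an equal volume of ice-cold acetonitrile containing 0.6 μM labetalol as internal standard. Protein was spun out and the supernatant analysed by LC-MS/MS. Blank had no compound.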

The target of series [8] is T4, Cytochrome P450 3A4. The series is described as follows: Drug metabolism assessed as human recombinant CYP3A4-mediated metabolite formation by measuring parent compound remaining at 5 uM in presence of NADPH after 30 mins by LC-MS/MS analysis. The following applies: recombinant enzyme, 0.5 h. Type of series: ADME. The method, boiled down: as §2
The target in series [9] is T5, Cytochrome P450 2C9. The series is described as follows: Drug metabolism assessed as human recombinant CYP2C9-mediated metabolite formation by measuring parent compound remaining at 5 uM in presence of NADPH after 30 mins by LC-MS/MS analysis. Type of series: ADME. Conditions: recombinant enzyme, 0.5 h. The method, boiled down: as §2
Series [10] in a line: Drug metabolism in human liver microsomes assessed as formation of 4-(1-hydroxy-2-methylpropan-2-yl)-N-(6-(2-hydroxyethoxy)-5-(2-methoxyphenoxy)-2,2'-bipyrimidin-4-yl)benzenesulfonamide at 5 uM in presence of NADPH after 30 mins by LC-MS/MS analysis. Type of series: ADME. The following applies: 0.5 h. The method, boiled down:
as §2

A short description of series [11]: Drug metabolism in human liver microsomes assessed as formation of 4-tert-butyl-N-(6-(2-hydroxyethoxy)-5-(2-hydroxyphenoxy)-2,2'-bipyrimidin-4-yl)benzenesulfonamide at 5 uM in presence of NADPH after 30 mins by LC-MS/MS analysis. Format: ADME. The following applies: 0.5 h. In a few lines: as §2
The nature of series [12]: Drug metabolism in human liver microsomes assessed as formation of 4-(1-hydroxy-2-methylpropan-2-yl)-N-(6-(2-hydroxyethoxy)-5-(2-hydroxyphenoxy)-2,2'-bipyrimidin-4-yl)benzenesulfonamide at 5 uM in presence of NADPH after 30 mins by LC-MS/MS analysis. Format: ADME. Conditions: 0.5 h. The method, boiled down:
as §2

In series [13] the target is T4, Cytochrome P450 3A4. The series is described as follows: Drug metabolism assessed as human recombinant CYP3A4-mediated formation of 4-(1-hydroxy-2-methylpropan-2-yl)-N-(6-(2-hydroxyethoxy)-5-(2-methoxyphenoxy)-2,2'-bipyrimidin-4-yl)benzenesulfonamide at 5 uM in presence of NADPH after 30 mins by LC-MS/MS analysis. Type of series: ADME. Conditions: recombinant enzyme, 0.5 h. In a few lines: as §2

In series [14] the target is T4, Cytochrome P450 3A4. Description: Drug metabolism assessed as human recombinant CYP3A4-mediated formation of 4-tert-butyl-N-(6-(2-hydroxyethoxy)-5-(2-hydroxyphenoxy)-2,2'-bipyrimidin-4-yl)benzenesulfonamide at 5 uM in presence of NADPH after 30 mins by LC-MS/MS analysis. Type of series: ADME. Conditions: recombinant enzyme, 0.5 h. In a few lines: as §2
Series [15] addresses T4, Cytochrome P450 3A4. Description: Drug metabolism assessed as human recombinant CYP3A4-mediated formation of 4-(1-hydroxy-2-methylpropan-2-yl)-N-(6-(2-hydroxyethoxy)-5-(2-hydroxyphenoxy)-2,2'-bipyrimidin-4-yl)benzenesulfonamide at 5 uM in presence of NADPH after 30 mins by LC-MS/MS analysis. Format: ADME. The following applies: recombinant enzyme, 0.5 h. The method, boiled down:
as §2

Series [16] deals with T5, Cytochrome P450 2C9. The series is described as follows: Drug metabolism assessed as human recombinant CYP2C9-mediated formation of 4-(1-hydroxy-2-methylpropan-2-yl)-N-(6-(2-hydroxyethoxy)-5-(2-methoxyphenoxy)-2,2'-bipyrimidin-4-yl)benzenesulfonamide at 5 uM in presence of NADPH after 30 mins by LC-MS/MS analysis. Type of series: ADME. Conditions: recombinant enzyme, 0.5 h. In a few lines: as §2

The next series deals with Cytochrome P450 2D6 (Homo sapiens, UniProt P10635). The series is described as follows: Drug metabolism assessed as human recombinant CYP2D6-mediated metabolite formation by measuring parent compound remaining at 5 uM in presence of NADPH after 30 mins by LC-MS/MS analysis. The following applies: recombinant enzyme, 0.5 h. Format: ADME. In a few lines: as §2
Sequence of Cytochrome P450 2D6 (P10635 whole entry): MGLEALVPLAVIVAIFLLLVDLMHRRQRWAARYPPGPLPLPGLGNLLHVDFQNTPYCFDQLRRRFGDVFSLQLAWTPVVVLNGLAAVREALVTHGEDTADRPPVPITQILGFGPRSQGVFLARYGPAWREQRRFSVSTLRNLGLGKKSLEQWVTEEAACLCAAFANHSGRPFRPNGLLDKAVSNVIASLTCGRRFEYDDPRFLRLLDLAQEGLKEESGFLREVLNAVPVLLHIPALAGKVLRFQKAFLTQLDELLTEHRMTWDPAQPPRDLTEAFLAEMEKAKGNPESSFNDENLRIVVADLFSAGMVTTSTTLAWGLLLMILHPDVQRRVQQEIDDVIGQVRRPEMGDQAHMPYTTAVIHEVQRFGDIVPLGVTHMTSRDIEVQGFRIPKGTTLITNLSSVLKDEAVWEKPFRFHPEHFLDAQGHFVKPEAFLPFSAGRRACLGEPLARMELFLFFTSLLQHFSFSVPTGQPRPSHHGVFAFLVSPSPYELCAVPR
A short description of series [17]: Cytotoxicity against CHOK1 cells assessed as decrease in cell viability after 24 hrs by MTT assay. Format: toxicity, cell-based, Cricetulus griseus. The following applies: Chinese hamster, CHO-K1 cells. The method, boiled down:
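CHO-k1 cells grown in phenol-red-free DMEM/F-12 with 10% FBS, seeded at 20,000 cells/well and allowed to attach overnight. Exposure was 24 h to 0.1–200 μM, with DMSO as vehicle control. MTT at 1 mg/mL for 3 h at 37 °C, formazan dissolved in DMSO, absorbance read at 570 nm. Data given as % OD of vehicle control; IC50 taken from dose–response curve fits.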
For orientation: Tetrazolium assays rely on reduction of a dye to a coloured formazan, in cell work by metabolically active cells.

The target of series [18] is T4, Cytochrome P450 3A4. Description: Drug level assessed as human recombinant CYP3A4-mediated compound formation treated with 4-(tert-Butyl)-N-(6-ethoxy-5-(2-methoxyphenoxy)-[2,2'-bipyrimidin]-4-yl)benzenesulfonamide at 5 uM in presence of NADPH after 30 mins by LC-MS/MS analysis. Type of series: ADME. Conditions: recombinant enzyme, 0.5 h. In a few lines: as §2
Series [19] in a line: Drug level in human liver microsomes treated with 4-(tert-Butyl)-N-(6-ethoxy-5-(2-methoxyphenoxy)-[2,2'-bipyrimidin]-4-yl)benzenesulfonamide at 5 uM in presence of NADPH after 30 mins by LC-MS/MS analysis. Type of series: ADME. Conditions: 0.5 h. In a few lines:
as §2

Series [20] has as its target T5, Cytochrome P450 2C9. The series is described as follows: Drug level assessed as human recombinant CYP2C9-mediated compound formation treated with 4-(tert-Butyl)-N-(6-ethoxy-5-(2-methoxyphenoxy)-[2,2'-bipyrimidin]-4-yl)benzenesulfonamide at 5 uM in presence of NADPH after 30 mins by LC-MS/MS analysis. Format: ADME. The following applies: recombinant enzyme, 0.5 h. In a few lines:
as §2

T4 sequence (P08684 whole entry): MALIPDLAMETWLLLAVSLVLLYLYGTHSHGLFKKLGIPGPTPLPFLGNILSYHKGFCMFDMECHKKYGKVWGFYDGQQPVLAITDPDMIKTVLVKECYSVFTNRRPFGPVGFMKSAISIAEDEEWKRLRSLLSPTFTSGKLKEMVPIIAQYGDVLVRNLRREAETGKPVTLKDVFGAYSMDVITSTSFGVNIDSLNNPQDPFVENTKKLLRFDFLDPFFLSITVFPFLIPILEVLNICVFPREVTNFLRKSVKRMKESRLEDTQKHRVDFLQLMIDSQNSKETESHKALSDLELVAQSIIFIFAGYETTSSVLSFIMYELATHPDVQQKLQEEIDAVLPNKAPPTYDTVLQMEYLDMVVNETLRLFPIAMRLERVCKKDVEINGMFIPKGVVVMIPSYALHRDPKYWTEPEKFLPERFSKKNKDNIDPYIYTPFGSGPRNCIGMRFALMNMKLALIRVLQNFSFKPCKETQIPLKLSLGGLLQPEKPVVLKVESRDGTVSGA

Consider `CC(C)C[C@@H]1NC(=O)[C@@H](C(C)C)NC(=O)[C@@H]2CCCN2C(=O)[C@@H](CC(=O)O)NC(=O)[C@@H](Cc2c[nH]c3ccccc23)NC1=O` [BQ-123] (cyclo(L[dW][dD]P[dV])), for which the half-inhibitory concentration (IC50) on Endothelin-1 receptor came to 0.62 nM.
Take `CCCC[C@@H](NC(=O)[C@@H](Cc1cn(C(=O)OC)c2ccccc12)NC(=O)[C@H](CC(C)(C)C)NC(=O)N1[C@H](C)CCC[C@@H]1C)C(=O)O`: in series [1], the Kb came out at 0.5 nM. Moreover, the IC50 in [2] is 0.41 nM.
With `COc1ccccc1Oc1c(NS(=O)(=O)c2ccc(C(C)(C)CO)cc2)nc(-c2ncccn2)nc1OCCO`, the Drug metabolism entry (on Cytochrome P450 3A4 [3]; in series [4]; on Cytochrome P450 2C9 [5]) was “Metabolite_Detected” throughout. Moreover, the Retention_time in series [6] is 3.79 min.
As for `COc1ccccc1Oc1c(NS(=O)(=O)c2ccc(C(C)(C)C)cc2)nc(-c2ncccn2)nc1OCCO` [BOSENTAN], the remaining at 0.5 h, 5 µM in [7] is 91.6%. Besides, the values for the Stability on Cytochrome P450 3A4 [8], at Cytochrome P450 2C9 [9] and at Cytochrome P450 2D6 were 20.9%, 75.8% and more than 99%, respectively. Also, the Drug metabolism entry (in series [10]; in series [11]; in series [12]; at Cytochrome P450 3A4 [13]; on Cytochrome P450 3A4 [14]; on Cytochrome P450 3A4 [15]) was “Metabolite_Detected” each time. For the same compound, the Drug metabolism result on Cytochrome P450 2C9 [16] is “Metabolite_Detected”. In [6], this compound had a Retention_time of 5.1 min. In addition, in series [17], the IC50 at 24 h was found to be 196 µM.
`CCOc1nc(-c2ncccn2)nc(NS(=O)(=O)c2ccc(C(C)(C)CO)cc2)c1Oc1ccccc1OC`: the Drug metabolism entry (on Cytochrome P450 3A4 [18]; in series [19]; at Cytochrome P450 2C9 [20]) was “Metabolite_Detected” each time. The Retention_time in [6] is 4.99 min.
